The test system of series [1] is Solanum lycopersicum. Briefly: Inhibition of tomato seedling growth at 100 uM. Further details: scale not given: the % may be the effect or the level left. Format: functional. The procedure, abridged:
(§1)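 Tomato seedlings were conditioned 24 h in water, which was then replaced with filter-sterilized (0.2 µm) test solutions at 2, 0.2, 0.1 or 0.01 mM. Phytotoxic symptoms and root growth inhibition were scored at 24, 48 and 72 h. Each assay was run twice on 10 replicate seedlings.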

For series [2], the system named is Solanum lycopersicum. Briefly: Inhibition of tomato seedling growth at 10 uM. It is filed as functional. Further details: scale not given: the % may be the effect or the level left. The procedure, abridged:
as §1

Series [3] deals with Solanum lycopersicum. Nature of the series: Induction of necrotic symptoms in tomato leaves up to 2 mM by tomato seedling bioassay. Format: functional, organism-based. The essentials: as §1
The test system of series [4] is Solanum lycopersicum. Briefly: Inhibition of tomato seedling growth at 200 uM. It is filed as functional, organism-based. The essentials:
as §1

Series [5] can be described thus: Cytotoxicity against bovine endothelial cells at 50 uM. It is filed as cell-based, Bos taurus. Conditions: cattle, endothelial cell.
A short description of series [6]: Cytotoxicity against bovine endothelial cells at 12.5 uM. It is filed as cell-based, Bos taurus. Conditions: cattle, endothelial cell.
Series [7] relates to Endothelial cell. Nature of the series: Antiangiogenic activity in bovine endothelial cells assessed as inhibition of cell migration at 12.5 uM. Format: functional, cell-based. Conditions: Bos taurus.
The subject of series [8] is Endothelial cell. Nature of the series: Antiangiogenic activity in bovine endothelial cells assessed as inhibition of cell migration at 50 uM. It is filed as functional, cell-based. The conditions noted are these: Bos taurus.

Drawing on ChEMBL document CHEMBL1159304, “Cryphonectric acid and other minor metabolites from a hypovirulent strain of Cryphonectria parasitica” (J Nat Prod, 2002), this text covers Activity for 2 molecules.

The source made the active and inactive calls. No cut-off for these calls is given here.

As for `COc1cc(O)c2c(=O)oc(CC(C)O)cc2c1` (stereo not given) [DIAPORTHIN], the Activity is listed as 75% in series [1] and 50% in series [2]. Further, the result in series [3] was inactive. Also, the outcome in series [4] was Active.
`O=C(O)c1cc(O)c(C2OC(=O)c3c(O)cc(O)cc32)c(O)c1` (stereo not given) [CRYPHONECTRIC ACID]: the Activity entry in series [5] and in series [6] was “Non-toxic” throughout. Moreover, the outcome in series [1] was Active. For the same molecule, the outcome in series [7], in series [8] and in series [3] was inactive.
